From ChEMBL document CHEMBL1158519, “Syntheses and antibacterial activity studies of new oxazolidinones from nitroso Diels-Alder chemistry” (2010)

Experiments:
Type in all cases: functional
Conditions in all cases: read-out: DIZ
[1] = system: Mycolicibacterium vaccae; assay: Antimicrobial activity against Mycobacterium vaccae IMET 10670 at 2 mM after overnight incubation by agar diffusion method
How it was run: (§1)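 Agar diffusion: 9 mm wells cut in Standard I Nutrient Agar or Mueller Hinton II agar, each loaded with 50 µl of a 2.0 mM compound solution in 1:9 DMSO:MeOH. Ciprofloxacin was run as control at 5 µg/mL in H2O. Plates were incubated at 37 °C for 24 h, and the inhibition zone diameter was read in mm. Zones were flagged as partially clear, unclear with colonies, or faint.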

[2] = system: Staphylococcus aureus; assay: Antimicrobial activity against methicillin-resistant Staphylococcus aureus 143/93 at 2 mM after overnight incubation by agar diffusion method
How it was run: (§2)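 Agar well diffusion: 50 µl of a 2.0 mM solution in 1:9 DMSO:MeOH placed in 9 mm wells cut in nutrient agar or Mueller Hinton II agar; plates incubated 37 °C for 24 h, then inhibition zone diameter measured in mm. Zones scored as clear, partially clear, unclear (many colonies inside) or faint. Ciprofloxacin positive control at 5 µg/mL in water.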

[3] = system: Enterococcus faecalis; assay: Antimicrobial activity against vancomycin-resistant Enterococcus faecalis 1528 at 2 mM after overnight incubation by agar diffusion method; how it was run: as §2
[4] = system: Staphylococcus aureus; assay: Antimicrobial activity against wild type Staphylococcus aureus SG 511 at 2 mM after overnight incubation by agar diffusion method; how it was run: as §1
[5] = system: Pseudomonas aeruginosa; assay: Antimicrobial activity against Pseudomonas aeruginosa K799/61 mutant at 2 mM after overnight incubation by agar diffusion method; how it was run: as §2
[6] = system: Bacillus subtilis; assay: Antimicrobial activity against Bacillus subtilis ATCC 6633 at 2 mM after overnight incubation by agar diffusion method; how it was run: as §1
[7] = system: Escherichia coli; assay: Antimicrobial activity against Escherichia coli ATCC 25922 at 2 mM after overnight incubation by agar diffusion method; how it was run: as §1
[8] = system: Micrococcus luteus; assay: Antimicrobial activity against Micrococcus luteus ATCC 10240 at 2 mM after overnight incubation by agar diffusion method; how it was run: as §1
[9] = system: Pseudomonas aeruginosa; assay: Antimicrobial activity against wild type Pseudomonas aeruginosa K799 at 2 mM after overnight incubation by agar diffusion method; how it was run: as §1
[10] = system: Enterococcus faecalis; assay: Antimicrobial activity against Enterococcus faecalis ATCC 49532 at 2 mM after overnight incubation by agar diffusion method; how it was run: as §1
[11] = system: Escherichia coli; assay: Antimicrobial activity against Escherichia coli X580 at 2 mM after overnight incubation by agar diffusion method

## O=C1O[C@@H](COC(=O)N2OC3C=CC2C3)CN1c1ccc(N2CCOCC2)c(F)c1 (some centres not stated)
[1]
  zone of inhibition at 2000 µM: 30 mm
[2]
  zone of inhibition at 2000 µM: 25 mm
[3]
  zone of inhibition at 2000 µM: 19 mm
[4]
  zone of inhibition at 2000 µM: 15 mm
[5]
  zone of inhibition at 2000 µM: 0 mm
[6]
  zone of inhibition at 2000 µM: 17 mm

## O=C1O[C@@H](COC(=O)N2OC3C=CC2CC3)CN1c1ccc(N2CC[S+]([O-])CC2)c(F)c1 (some centres not stated)
[7]
  zone of inhibition at 2000 µM: 0 mm
[1]
  zone of inhibition at 2000 µM: 18 mm
[8]
  zone of inhibition at 2000 µM: 15 mm
[4]
  zone of inhibition at 2000 µM: 15 mm
[5]
  zone of inhibition at 2000 µM: 10 mm
[9]
  zone of inhibition at 2000 µM: 0 mm
[10]
  zone of inhibition at 2000 µM: 17 mm
[6]
  zone of inhibition at 2000 µM: 17 mm

## CC(C)(C)OC(=O)N1CCN(c2ccc(N3C[C@H](COC(=O)N[C@H]4C=C[C@@H](O)C4)OC3=O)cc2F)CC1
[7]
  zone of inhibition at 2000 µM: 0 mm
[1]
  zone of inhibition at 2000 µM: 12 mm
[8]
  zone of inhibition at 2000 µM: 12 mm
[4]
  zone of inhibition at 2000 µM: 14 mm
[5]
  zone of inhibition at 2000 µM: 10 mm
[9]
  zone of inhibition at 2000 µM: 0 mm
[10]
  zone of inhibition at 2000 µM: 12.5 mm
[6]
  zone of inhibition at 2000 µM: 13 mm

## O=C(N[C@H]1C=C[C@@H](O)C1)OC[C@H]1CN(c2ccc(N3CCSCC3)c(F)c2)C(=O)O1
[7]
  zone of inhibition at 2000 µM: 0 mm
[1]
  zone of inhibition at 2000 µM: 18 mm
[8]
  zone of inhibition at 2000 µM: 15 mm
[4]
  zone of inhibition at 2000 µM: 12.5 mm
[5]
  zone of inhibition at 2000 µM: 10 mm
[9]
  zone of inhibition at 2000 µM: 0 mm
[10]
  zone of inhibition at 2000 µM: 12.5 mm
[6]
  zone of inhibition at 2000 µM: 14 mm

## CC(=O)OC[C@H]1CN(c2ccc(N3CCOCC3)c(F)c2)C(=O)O1
[7]
  zone of inhibition at 2000 µM: 0 mm
[1]
  zone of inhibition at 2000 µM: 43 mm
[8]
  zone of inhibition at 2000 µM: 38 mm
[4]
  zone of inhibition at 2000 µM: 26 mm
[5]
  zone of inhibition at 2000 µM: 17 mm
[9]
  zone of inhibition at 2000 µM: 0 mm
[10]
  zone of inhibition at 2000 µM: 24 mm
[6]
  zone of inhibition at 2000 µM: 26.5 mm

## CC(C)(C)OC(=O)N1CCN(c2ccc(N3C[C@H](COC(=O)N4OC5C=CC4C5)OC3=O)cc2F)CC1 (some centres not stated)
[7]
  zone of inhibition at 2000 µM: 0 mm
[1]
  zone of inhibition at 2000 µM: 19 mm
[2]
  zone of inhibition at 2000 µM: 19 mm
[8]
  zone of inhibition at 2000 µM: 16 mm
[3]
  zone of inhibition at 2000 µM: 16 mm
[4]
  zone of inhibition at 2000 µM: 13 mm
[5]
  zone of inhibition at 2000 µM: 0 mm
[9]
  zone of inhibition at 2000 µM: 14 mm
[10]
  zone of inhibition at 2000 µM: 19 mm
[6]
  zone of inhibition at 2000 µM: 12 mm

## CC(C)(C)OC(=O)N1CCN(c2ccc(N3C[C@H](COC(=O)N4OC5C=CC4CC5)OC3=O)cc2F)CC1 (some centres not stated)
[1]
  zone of inhibition at 2000 µM: 13 mm
[2]
  zone of inhibition at 2000 µM: 14 mm
[3]
  zone of inhibition at 2000 µM: 12 mm
[4]
  zone of inhibition at 2000 µM: 16 mm
[5]
  zone of inhibition at 2000 µM: 0 mm
[6]
  zone of inhibition at 2000 µM: 18 mm

## O=C1O[C@@H](COC(=O)N2OC3C=CC2CC3)CN1c1ccc(N2CCOCC2)c(F)c1 (some centres not stated)
[1]
  zone of inhibition at 2000 µM: 15 mm
[2]
  zone of inhibition at 2000 µM: 18 mm
[3]
  zone of inhibition at 2000 µM: 16 mm
[4]
  zone of inhibition at 2000 µM: 16 mm
[5]
  zone of inhibition at 2000 µM: 0 mm
[6]
  zone of inhibition at 2000 µM: 19 mm

## CC(C)(C)OC(=O)N1CCN(c2ccc(N3C[C@H](COC(=O)N[C@H]4C=C[C@@H](O)CC4)OC3=O)cc2F)CC1
[7]
  zone of inhibition at 2000 µM: 0 mm
[1]
  zone of inhibition at 2000 µM: 0 mm
[8]
  zone of inhibition at 2000 µM: 0 mm
[4]
  zone of inhibition at 2000 µM: 0 mm
[5]
  zone of inhibition at 2000 µM: 12 mm
[9]
  zone of inhibition at 2000 µM: 0 mm
[10]
  zone of inhibition at 2000 µM: 12 mm
[6]
  zone of inhibition at 2000 µM: 0 mm

## O=C(O)c1cn(C2CC2)c2cc(N3CCNCC3)c(F)cc2c1=O [CIPROFLOXACIN]
[7]
  zone of inhibition at 2000 µM: 31 mm
[1]
  zone of inhibition at 2000 µM: 19 mm
[2]
  zone of inhibition at 2000 µM: 0 mm
[8]
  zone of inhibition at 2000 µM: 0 mm
[3]
  zone of inhibition at 2000 µM: 15 mm
[4]
  zone of inhibition at 2000 µM: 24 mm
[5]
  zone of inhibition at 2000 µM: 39 mm
[9]
  zone of inhibition at 2000 µM: 35 mm
[10]
  zone of inhibition at 2000 µM: 13 mm
[6]
  zone of inhibition at 2000 µM: 29.5 mm

## CC(=O)NC[C@H]1CN(c2ccc(N3CCOCC3)c(F)c2)C(=O)O1 [LINEZOLID]
[7]
  zone of inhibition at 2000 µM: 0 mm
[1]
  zone of inhibition at 2000 µM: 42 mm
[8]
  zone of inhibition at 2000 µM: 38 mm
[11]
  zone of inhibition at 2000 µM: 0 mm
[4]
  zone of inhibition at 2000 µM: 27 mm
[5]
  zone of inhibition at 2000 µM: 10 mm
[9]
  zone of inhibition at 2000 µM: 0 mm
[10]
  zone of inhibition at 2000 µM: 25 mm
[6]
  zone of inhibition at 2000 µM: 31 mm
